Source: ChEMBL document CHEMBL1136923, “Highly potent, orally available anti-inflammatory broad-spectrum chemokine inhibitors” (J Med Chem, 2009)

How the values were obtained:
[1] = molecular target: C-C chemokine receptor type 2 (Homo sapiens) (UniProt P41597); assay: Antagonist activity at CCR2 in human THP1 cells assessed as inhibition of CCL2-induced chemotaxis at 1000 nM after 2 hrs by microtiter format trans-well migration assay; assay type: functional, cell-based; details: THP-1
Method in brief: (§1)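 Microtiter trans-well migration assay in Gey's balanced salt solution with 1 mg/mL endotoxin-free BSA, no fetal calf serum. Migration ran 2 h at 37 °C. Compounds dissolved in DMSO and added to both top and bottom compartments, final DMSO 1%.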

[2] = molecular target: T1, C-C chemokine receptor type 1 (Homo sapiens) (UniProt P32246); assay: Antagonist activity at CCR1 in human THP1 cells assessed as inhibition of CCL3-induced chemotaxis after 2 hrs by microtiter format trans-well migration assay; assay type: functional, cell-based; details: THP-1; method in brief: as §1
T1 sequence (whole entry): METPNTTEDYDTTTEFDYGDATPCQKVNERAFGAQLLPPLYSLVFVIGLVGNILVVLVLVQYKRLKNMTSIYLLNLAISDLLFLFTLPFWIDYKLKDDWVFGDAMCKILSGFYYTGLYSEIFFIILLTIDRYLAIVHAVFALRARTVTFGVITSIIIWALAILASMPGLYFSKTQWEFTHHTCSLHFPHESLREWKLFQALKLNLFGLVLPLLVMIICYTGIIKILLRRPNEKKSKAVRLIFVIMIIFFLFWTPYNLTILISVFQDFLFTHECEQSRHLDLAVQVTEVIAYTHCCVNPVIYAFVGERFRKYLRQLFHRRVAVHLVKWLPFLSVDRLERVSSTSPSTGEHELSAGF

[3] = Antagonist activity at Interleukin-8 receptor in human PMNC assessed as inhibition of CXCL8-induced chemotaxis at 1 nM after 2 hrs by microtiter format trans-well migration assay; assay type: functional; method in brief: as §1
[4] = Cmax in Sprague-Dawley rat at 3 mg/kg, po administered as single dose; assay type: ADME, organism-based; design: dose 3 mg/kg, route oral; details: in vivo
Method in brief: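 Male Sprague-Dawley rats, three per compound, receive a single oral dose by gavage in 1% carboxymethylcellulose in 0.9% saline, with food and water ad libitum. Plasma is sampled from 5 to 480 min and drug is quantified by positive-mode LC/MS/MS after acetonitrile/formic acid extraction. The lower limit of quantitation is about 2 ng/mL. Exposure is AUC(0→t) by the linear/log trapezoidal rule, and F is oral fractional bioavailability.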

[5] = molecular target: C-C chemokine receptor type 2 (Homo sapiens) (UniProt P41597); assay: Antagonist activity at CCR2 in human THP1 cells assessed as inhibition of CCL2-induced chemotaxis at 0.01 nM after 2 hrs by microtiter format trans-well migration assay; assay type: functional, cell-based; details: THP-1; method in brief: as §1
[6] = test system: Mus musculus; assay: Antiinflammatory activity in sc dosed mouse assessed as inhibition of LPS-induced TNFalpha upregulation measured 2 hrs after LPS challenge; assay type: functional
[7] = test system: Mus musculus; assay: Antiinflammatory activity in mouse assessed as inhibition of LPS-induced TNFalpha upregulation at 0.025 mg, sc measured 2 hrs after LPS challenge; assay type: functional
Method in brief: (§2)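 Murine sublethal endotoxemia: LPS given intraperitoneally, with serum TNF-α measured 2 h after the LPS injection as the end point. Compound was given subcutaneously or orally. Vehicle was 0.6% DMSO and 1% carboxymethylcellulose (final concentrations) in sterile water. Effect is reported as % relative to control.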

[8] = test system: Mus musculus; assay: Antiinflammatory activity in mouse assessed as inhibition of LPS-induced TNFalpha upregulation at 0.075 ug, sc measured 2 hrs after LPS challenge; assay type: functional; method in brief: as §2
[9] = molecular target: C-C chemokine receptor type 5 (Homo sapiens) (UniProt P51681); assay: Antagonist activity at CCR5 in human THP1 cells assessed as inhibition of CCL5-induced chemotaxis at 10 nM after 2 hrs by microtiter format trans-well migration assay; assay type: functional, cell-based; details: THP-1; method in brief: as §1
C-C chemokine receptor type 5 (Homo sapiens), sequence (P51681 whole entry, looked up): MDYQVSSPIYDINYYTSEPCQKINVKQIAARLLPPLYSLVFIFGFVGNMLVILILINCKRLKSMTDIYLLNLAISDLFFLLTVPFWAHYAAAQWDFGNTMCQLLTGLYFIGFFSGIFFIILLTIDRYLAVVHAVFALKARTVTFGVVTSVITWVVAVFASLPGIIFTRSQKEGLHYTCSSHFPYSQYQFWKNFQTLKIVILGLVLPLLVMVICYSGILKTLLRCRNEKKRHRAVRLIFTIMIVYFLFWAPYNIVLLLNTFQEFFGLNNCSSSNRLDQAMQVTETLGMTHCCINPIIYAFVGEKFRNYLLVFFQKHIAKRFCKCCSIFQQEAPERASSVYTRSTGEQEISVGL

[10] = molecular target: C-C chemokine receptor type 5 (Homo sapiens) (UniProt P51681); assay: Antagonist activity at CCR5 in human THP1 cells assessed as inhibition of CCL5-induced chemotaxis at 1 nM after 2 hrs by microtiter format trans-well migration assay; assay type: functional, cell-based; details: THP-1; method in brief: as §1
[11] = molecular target: T2, C5a anaphylatoxin chemotactic receptor 1 (Homo sapiens) (UniProt P21730); assay: Antagonist activity at C5a receptor in human PMNC assessed as inhibition of C5a-induced chemotaxis at 1000 nM after 2 hrs by microtiter format trans-well migration assay; assay type: functional; method in brief: as §1
T2 sequence (whole entry): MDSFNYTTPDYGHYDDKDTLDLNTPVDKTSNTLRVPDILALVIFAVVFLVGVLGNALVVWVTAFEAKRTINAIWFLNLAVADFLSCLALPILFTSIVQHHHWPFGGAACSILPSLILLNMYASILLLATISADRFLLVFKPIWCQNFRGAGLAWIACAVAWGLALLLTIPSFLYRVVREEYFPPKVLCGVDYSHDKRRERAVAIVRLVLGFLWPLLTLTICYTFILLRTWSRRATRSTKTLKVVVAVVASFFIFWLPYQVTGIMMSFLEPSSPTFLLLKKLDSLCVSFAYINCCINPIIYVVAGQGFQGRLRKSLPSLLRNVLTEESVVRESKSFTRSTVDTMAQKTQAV

[12] = molecular target: T1, C-C chemokine receptor type 1 (Homo sapiens); assay: Antagonist activity at CCR1 in human THP1 cells assessed as inhibition of CCL3-induced chemotaxis at 1000 nM after 2 hrs by microtiter format trans-well migration assay; assay type: functional, cell-based; details: THP-1; method in brief: as §1
[13] = test system: THP-1; assay: Cytotoxicity against human THP1 cells up to 100 uM by trypan blue exclusion assay; assay type: cell-based
[14] = molecular target: C-C chemokine receptor type 2 (Homo sapiens) (UniProt P41597); assay: Antagonist activity at CCR2 in human THP1 cells assessed as inhibition of CCL2-induced chemotaxis after 2 hrs by microtiter format trans-well migration assay; assay type: functional, cell-based; details: THP-1; method in brief: as §1
[15] = test system: Mus musculus; assay: Antiinflammatory activity in mouse assessed as inhibition of LPS-induced TNFalpha upregulation at 0.0075 mg, sc measured 2 hrs after LPS challenge; assay type: functional; method in brief: as §2
[16] = test system: Mus musculus; assay: Antiinflammatory activity in mouse assessed as inhibition of LPS-induced TNFalpha upregulation at 0.0025 mg, sc measured 2 hrs after LPS challenge; assay type: functional; method in brief: as §2

C-C chemokine receptor type 2 (Homo sapiens), sequence (P41597 whole entry, looked up): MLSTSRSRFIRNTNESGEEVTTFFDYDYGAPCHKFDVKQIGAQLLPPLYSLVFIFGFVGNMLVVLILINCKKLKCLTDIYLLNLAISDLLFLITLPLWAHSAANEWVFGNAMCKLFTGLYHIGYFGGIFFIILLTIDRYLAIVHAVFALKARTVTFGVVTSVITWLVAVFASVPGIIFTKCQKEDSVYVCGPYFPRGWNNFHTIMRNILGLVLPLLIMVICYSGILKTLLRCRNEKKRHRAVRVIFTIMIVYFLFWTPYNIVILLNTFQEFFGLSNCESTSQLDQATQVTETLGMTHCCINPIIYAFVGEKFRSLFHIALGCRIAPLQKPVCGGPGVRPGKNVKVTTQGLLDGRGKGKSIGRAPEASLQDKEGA

**Q.** With `CCCCCCCCCCC(C)(C)C(=O)N[C@H]1CCCCNC1=O` as the compound, how does the inhibition [1] read?
**A.** The inhibition was 97%.

**Q.** What about the ED50 [2] of the same compound?
**A.** Its ED50 is 0.15 nM.

**Q.** What about the inhibition at 0.001 µM [3] of the same compound?
**A.** Its inhibition at 0.001 µM is 71%.

**Q.** And the Cmax [4]?
**A.** Its Cmax is 60 ng/mL.

**Q.** And the inhibition [5]?
**A.** Its inhibition is 12%.

**Q.** And the ED50 [6]?
**A.** Its ED50 is 0.15 µg/kg.

**Q.** What about the “inhibition (INH)” value [7] of the same compound?
**A.** Its value is 64%.

**Q.** What about the “inhibition (INH)” value [8] of the same compound?
**A.** The value was 65%.

**Q.** What about the inhibition [9] of the same compound?
**A.** Its inhibition is 102%.

**Q.** What about the inhibition [10] of the same compound?
**A.** The inhibition was 56%.

**Q.** What about the inhibition [11] of the same compound?
**A.** Its inhibition is 26%.

**Q.** And the inhibition [12]?
**A.** The inhibition was 99.5%.

**Q.** And the Activity [13]?
**A.** The Activity was “Non-toxic”.

**Q.** What about the ED50 [14] of the same compound?
**A.** Its ED50 is 0.09 nM.

**Q.** And the “inhibition (INH)” value [15]?
**A.** Its value is 63%.

**Q.** And the “inhibition (INH)” value [16]?
**A.** Its value is 57%.
